A short description of data set [1]: Ratio of fEC50 for in vivo antagonist activity at TRPA1 in AITC-induced rat pain model assessed as reduction in pain behaviour when administered orally to IC50 for antagonist activity at rat TRPA1. Conditions: po. Type of data set: organism-based. In short, it runs like this: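 The in vivo value comes from the oral-dose rat AITC paw-injection model at Tmax, scoring flinching and licking against measured exposures across animals. The in vitro comparator is rat TRPA1 antagonism in a CHO cell-based FLIPR Ca2+ assay.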

Data set [2] is described as follows: Protein binding in rat plasma incubated for 4 hrs. Type of data set: ADME, cell-free. The settings on record: read-out: PPB (converted). In short, it runs like this: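 Rat plasma protein binding was determined after 4 h compound incubation rather than the standard 24 h, because of compound instability in rat plasma.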
Data set [3] in a line: Lipophilicity, log D of the compound at pH 7.4. Conditions: buffer. The data set is classed as physicochemical.
Data set [4] can be described thus: Kinetic solubility of the compound. Type of data set: physicochemical. The settings on record: for solubility kinetic: read-out: Kinetic_solubility.
The target of data set [5] is Transient receptor potential cation channel subfamily A member 1 (Homo sapiens, UniProt O75762). As to the kind of experiment: Antagonist activity at human TRPA1 expressed in CHO cells measured by calcium based FLIPR assay. Type of data set: cell-based.
The target in data set [6] is Transient receptor potential cation channel subfamily A member 1 (Rattus norvegicus, UniProt Q6RI86). As to the kind of experiment: Antagonist activity at rat TRPA1. In short, it runs like this: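 In vitro potency read in a CHO cell line-based fluorometric imaging plate reader (FLIPR) Ca2+ assay against the rat TRPA1 channel.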
A short description of data set [7]: Unbound clearance in rat at 1 mg/kg. Conditions: in vivo. Type of data set: ADME, organism-based.
The nature of data set [8]: Unbound volume of distribution at steady state in rat at 1 mg/kg. The data set is classed as ADME, organism-based. The settings on record: in vivo.
Data set [9] addresses Transient receptor potential cation channel subfamily A member 1 (Rattus norvegicus) (UniProt Q6RI86). As to the kind of experiment: In vivo antagonist activity at TRPA1 in AITC-induced rat pain model assessed as reduction in pain behaviour when administered orally. Type of data set: functional, organism-based.
The nature of data set [10]: Half life in rat at 1 mg/kg. Type of data set: ADME, organism-based. Conditions: in vivo.
Data set [11] is described as follows: Volume of distribution at steady state in rat at 0.5 mg/kg. The data set is classed as ADME, organism-based. Conditions: in vivo, read-out: Vdss.
Data set [12] can be described thus: Plasma clearance in rat at 0.5 mg/kg. The data set is classed as ADME, organism-based.
Data set [13] can be described thus: Unbound clearance in rat at 0.5 mg/kg. The data set is classed as ADME, organism-based. The settings on record: in vivo.
A short description of data set [14]: Unbound volume of distribution at steady state in rat at 0.5 mg/kg. Type of data set: ADME, organism-based. Conditions: in vivo.
Data set [15] can be described thus: Permeability across apical to basolateral membrane in MDCK cells. The data set is classed as ADME, cell-based, Canis lupus familiaris. The settings on record: dog, read-out: permeability.
The nature of data set [16]: Half life in rat at 0.5 mg/kg. The data set is classed as ADME, organism-based. The settings on record: in vivo.
Data set [17] is described as follows: Volume of distribution at steady state in rat at 1 mg/kg. Conditions: in vivo, read-out: Vdss. Type of data set: ADME, organism-based.
Data set [18] is described as follows: Plasma clearance in rat at 1 mg/kg. Type of data set: ADME, organism-based.

Converted amounts (≈) assume the structure as drawn. A value given as a limit tells only on which side of the number the result lay.

Experimental findings from ChEMBL document CHEMBL4825747, “A Retrospective Look at the Impact of Binding Site Environment on the Optimization of TRPA1 Antagonists” (ACS Med Chem Lett, 2021) are described below.

For orientation: logD means lipophilicity at a set pH, counting ionised and neutral species. One may read the IC50 as the midpoint of a concentration-inhibition curve. A word on the half-life: it is the time needed for the level to fall by half in the phase considered. A lower half-life goes with fast loss. The term clearance denotes the volume of plasma or blood freed of the substance per unit of time.

Chain of Transient receptor potential cation channel subfamily A member 1 (Rattus norvegicus) (Q6RI86 whole entry): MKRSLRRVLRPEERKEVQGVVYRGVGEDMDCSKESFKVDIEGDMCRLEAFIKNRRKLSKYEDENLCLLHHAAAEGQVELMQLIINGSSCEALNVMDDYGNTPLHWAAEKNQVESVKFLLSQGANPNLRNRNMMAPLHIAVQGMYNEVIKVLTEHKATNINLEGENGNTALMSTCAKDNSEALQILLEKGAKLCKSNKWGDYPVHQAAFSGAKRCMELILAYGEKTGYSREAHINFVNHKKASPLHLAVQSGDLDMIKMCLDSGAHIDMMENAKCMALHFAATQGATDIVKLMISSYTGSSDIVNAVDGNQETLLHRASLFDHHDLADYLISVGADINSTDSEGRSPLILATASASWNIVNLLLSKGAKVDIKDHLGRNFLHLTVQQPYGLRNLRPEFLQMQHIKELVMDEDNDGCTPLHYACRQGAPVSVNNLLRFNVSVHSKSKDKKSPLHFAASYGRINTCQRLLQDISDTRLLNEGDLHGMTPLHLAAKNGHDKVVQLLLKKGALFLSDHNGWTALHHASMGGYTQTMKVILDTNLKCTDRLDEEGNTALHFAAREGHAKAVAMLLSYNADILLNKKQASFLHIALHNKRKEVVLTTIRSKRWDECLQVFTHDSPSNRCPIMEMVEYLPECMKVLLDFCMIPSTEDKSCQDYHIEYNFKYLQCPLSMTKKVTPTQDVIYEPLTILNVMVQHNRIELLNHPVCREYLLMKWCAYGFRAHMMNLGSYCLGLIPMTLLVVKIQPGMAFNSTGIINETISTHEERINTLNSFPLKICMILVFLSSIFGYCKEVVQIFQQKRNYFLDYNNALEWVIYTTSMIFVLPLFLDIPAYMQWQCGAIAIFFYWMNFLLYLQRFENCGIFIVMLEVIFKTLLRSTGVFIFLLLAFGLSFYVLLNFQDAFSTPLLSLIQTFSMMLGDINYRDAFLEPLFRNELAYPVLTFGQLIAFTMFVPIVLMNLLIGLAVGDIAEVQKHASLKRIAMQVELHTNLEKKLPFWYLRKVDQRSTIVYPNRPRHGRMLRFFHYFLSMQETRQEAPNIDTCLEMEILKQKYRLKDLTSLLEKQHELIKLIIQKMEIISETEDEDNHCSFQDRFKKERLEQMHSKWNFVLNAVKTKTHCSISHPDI
Chain of Transient receptor potential cation channel subfamily A member 1 (Rattus norvegicus, UniProt Q6RI86) (Q6RI86 whole entry): as above
Chain of Transient receptor potential cation channel subfamily A member 1 (Homo sapiens, UniProt O75762) (O75762 whole entry): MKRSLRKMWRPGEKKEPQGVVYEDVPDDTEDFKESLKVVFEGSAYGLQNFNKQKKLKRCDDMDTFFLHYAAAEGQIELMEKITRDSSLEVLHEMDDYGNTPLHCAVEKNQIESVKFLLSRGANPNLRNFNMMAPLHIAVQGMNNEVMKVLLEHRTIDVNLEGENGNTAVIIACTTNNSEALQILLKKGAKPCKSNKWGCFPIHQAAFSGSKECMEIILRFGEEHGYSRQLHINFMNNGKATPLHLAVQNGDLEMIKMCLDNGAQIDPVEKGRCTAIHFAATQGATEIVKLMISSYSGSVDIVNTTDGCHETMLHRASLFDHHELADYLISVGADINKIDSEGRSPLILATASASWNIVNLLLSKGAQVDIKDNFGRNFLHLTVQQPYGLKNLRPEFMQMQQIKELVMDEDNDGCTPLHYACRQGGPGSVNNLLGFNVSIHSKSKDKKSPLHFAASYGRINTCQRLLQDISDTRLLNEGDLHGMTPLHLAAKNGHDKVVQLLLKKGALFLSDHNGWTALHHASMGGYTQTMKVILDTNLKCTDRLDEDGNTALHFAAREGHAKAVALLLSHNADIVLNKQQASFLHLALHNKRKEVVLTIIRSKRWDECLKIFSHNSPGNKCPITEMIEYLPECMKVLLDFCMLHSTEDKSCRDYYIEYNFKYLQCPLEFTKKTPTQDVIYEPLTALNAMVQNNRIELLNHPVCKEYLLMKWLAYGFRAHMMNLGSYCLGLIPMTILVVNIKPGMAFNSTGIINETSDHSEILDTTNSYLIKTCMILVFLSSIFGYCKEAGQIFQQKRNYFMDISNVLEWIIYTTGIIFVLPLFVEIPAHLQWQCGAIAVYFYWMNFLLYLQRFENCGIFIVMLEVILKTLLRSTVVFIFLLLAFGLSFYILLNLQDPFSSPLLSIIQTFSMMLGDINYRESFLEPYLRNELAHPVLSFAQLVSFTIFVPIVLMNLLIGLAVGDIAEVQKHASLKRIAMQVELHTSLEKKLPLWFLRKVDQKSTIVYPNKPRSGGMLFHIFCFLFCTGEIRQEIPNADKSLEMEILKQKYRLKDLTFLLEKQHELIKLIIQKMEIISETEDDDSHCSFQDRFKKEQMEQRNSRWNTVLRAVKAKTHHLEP

Consider `Cn1cnc2ncn(Cc3nc([C@H]4[C@@H]5CN(c6cccc(Cl)c6)C[C@@H]54)no3)c(=O)c21`, for which the Ratio in [1] worked out at 1. Also, in [2], the fraction unbound at 4 h is 0.021. This compound returned a pH-dependent lipophilicity (logD) in data set [3] of 2.9. The Kinetic_solubility in [4] worked out at 2 µM. Besides, the values for the IC50 in data set [5] and in data set [6] were 2.9 nM and 7.9 nM, respectively. This compound also came in with a CL free in data set [7] of 214 mL/min/kg. Moreover, the fVdss in [8] was determined as 110 L/kg. Moreover, the fEC50 in data set [9] amounted to 7.9 nM.
Take `Cn1cnc2ncn(Cc3nn(C[C@H](F)c4ccc(Cl)cc4)c(=O)o3)c(=O)c21`: the Ratio in data set [1] is 22. For the same compound, the fraction unbound at 4 h in data set [2] is 0.381. This compound showed a log distribution coefficient (logD) in data set [3] of 1.2. The concentration for half-maximal inhibition (IC50) in data set [5] came out at 20 nM; in data set [6], 18 nM. Further, the CL free in [7] stood at 45 mL/min/kg. This compound also had a half-life in data set [10] of 1.5 h. The compound further returned a fVdss in data set [8] of 3.4 L/kg. Besides, the fEC50 in data set [9] worked out at 390 nM.
Regarding `Cn1cnc2ncn(Cc3nc([C@@H]4CO[C@@H](c5ccc(Cl)cc5)C4)no3)c(=O)c21`, in data set [2], the fraction unbound at 4 h was 0.192. The logD in data set [3] is 1.8. For the same compound, the solubility kinetic in data set [4] was found to be 120 µM (≈ 49.5 µg/mL). In data set [6], this compound showed an IC50 of 7.4 nM. This compound also yielded a CL free in data set [7] of 89 mL/min/kg. Moreover, the fVdss in [8] amounted to 11 L/kg. Moreover, the fEC50 in data set [9] amounted to 53 nM.
Take `C[C@H]1[C@H](F)C[C@@H](C(=O)NCc2cc(-c3cnc(C(F)(F)F)nc3)ncn2)N1S(=O)(=O)c1ccc(F)cc1`: in [11], the Vd turned out to be 1.1 L/kg. In addition, in data set [2], the fraction unbound at 4 h was 0.075. Further, the solubility kinetic in data set [4] stood at 98 µM (≈ 53.2 µg/mL). Moreover, in data set [6], the midpoint of inhibition, the IC50, lay at 390 nM. Besides, the clearance in [12] came to 6.4 mL/min/kg. The CL free in data set [13] was found to be 85 mL/min/kg. In addition, the fVdss in [14] stood at 15 L/kg. Moreover, the Papp A→B in [15] is 16.5 ×10⁻⁶ cm/s. This compound had a half-life in [16] of 2 h.
Take `C[C@H]1[C@H](F)C[C@@H](C(=O)NCc2cc(-c3cnc(C(F)(F)F)nc3)ncc2F)N1S(=O)(=O)c1ccc(F)cc1`: the Ratio in data set [1] was 1.7. Besides, the fraction unbound at 4 h in data set [2] was 0.028. The solubility kinetic in data set [4] was under 1 µM. Besides, the Vd in data set [17] came out at 2.6 L/kg. Also, the half-maximal inhibitory concentration (IC50) in [5] was 8.4 nM. Also, the CL free in data set [7] turned out to be 157 mL/min/kg. The compound further had a fVdss in data set [8] of 93 L/kg. Besides, in data set [9], the fEC50 is 60 nM.
Turning to `Cn1cnc2ncn(Cc3nn([C@H]4C[C@H](c5ccc(Cl)cc5)C4)c(=O)o3)c(=O)c21`, the clearance in data set [18] was 10 mL/min/kg. Further, in data set [2], the fraction unbound at 4 h was 0.081. For the same compound, the logD in [3] is 2.4. Besides, the solubility kinetic in [4] was 15 µM (≈ 6.19 µg/mL). In addition, the Vd in data set [17] is 2.3 L/kg. Also, half-maximal inhibition in data set [6] (IC50) was put at 14 nM. The same compound showed a CL free in data set [7] of 123 mL/min/kg. In [10], this compound showed a half-life of 2.7 h. In data set [8], the fVdss was found to be 28 L/kg. The fEC50 in data set [9] stood at 49 nM. Moreover, in data set [15], the Papp A→B came out at 6.4 ×10⁻⁶ cm/s.
As for `C[C@H]1[C@H](F)C[C@@H](C(=O)NCc2cc(-c3ccc(C(F)(F)F)nc3)ncn2)N1S(=O)(=O)c1ccc(F)cc1`, in data set [11], the Vd turned out to be 2.2 L/kg. Moreover, the fraction unbound at 4 h in data set [2] was 0.052. For the same compound, half-maximal inhibition in [6] (IC50) required 1600 nM. Further, the clearance in [12] came to 10 mL/min/kg. Besides, the CL free in [13] amounted to 192 mL/min/kg. Moreover, the fVdss in data set [14] stood at 42 L/kg. The same compound gave a half-life in [16] of 2.6 h.
Turning to `C[C@H]1[C@H](F)C[C@@H](C(=O)NCc2cc(-c3cnc(C(F)(F)F)nc3)ncc2C(F)(F)F)N1S(=O)(=O)c1ccc(F)cc1`, the clearance in data set [18] was 7.7 mL/min/kg. Besides, the Ratio in data set [1] is listed as 0.37. Also, the fraction unbound at 4 h in data set [2] is 0.012. Besides, in [4], the Kinetic_solubility was determined as 7 µM. In data set [17], the Vd came to 5.6 L/kg. Also, the IC50 in data set [5] was determined as 1.6 nM; in data set [6], 10 nM. Also, in data set [7], the CL free is 642 mL/min/kg. This compound also had a half-life in data set [10] of 9.8 h. In addition, the fVdss in data set [8] stood at 467 L/kg. In addition, the fEC50 in [9] came out at 3.7 nM. The Papp A→B in [15] turned out to be 27.5 ×10⁻⁶ cm/s.
